Consider eight compounds from ChEMBL document CHEMBL4359886, “Imidazo[2,1-a]isoindole scaffold as an uncharted structure active on Leishmania donovani” (Eur J Med Chem, 2019).

Active and inactive are the calls of the source. The rule behind the calls is not given here. Bounds are passed on as bounds.

Data set [1] in a line: Cytotoxicity against human MRC5 cells assessed as reduction in cell viability incubated for 72 hrs by MTT assay. The data set is classed as cell-based. The method, boiled down:
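MRC5-SV2 (SV40-transformed human lung fibroblasts) were grown in DMEM with 10% hiFBS at 37 °C, 5% CO₂. Cells were exposed to increasing compound concentrations for 72 h at 37 °C, followed by MTT reduction. CC50 is the concentration reducing proliferation by 50% versus untreated cells. Three independent experiments in triplicate.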

The nature of data set [2]: Selectivity index, ratio of CC50 for macrophage-differentiated human THP1 cells to EC50 for Leishmania donovani MHOM/ET/67/HU3 amastigotes harboring luciferase reporter gene infected in macrophage-differentiated human THP1 cells. In kind it is toxicity. As to conditions: macrophage-differentiated THP-1 cells, read-out: Ratio CC50/EC50. The method, boiled down:
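CC50 came from PMA-differentiated THP-1 cells exposed to compound for 72 h at 37 °C and read by MTT reduction (three independent experiments, triplicate). This was divided by the EC50 against intracellular amastigotes, measured by luciferase luminescence after 72 h of treatment.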

Data set [3] concerns Leishmania donovani. The data set is described as follows: Antileishmanial activity against Leishmania donovani MHOM/ET/67/HU3 amastigotes harboring luciferase reporter gene infected in macrophage-differentiated human THP1 cells incubated for 72 hrs by luminescence based assay. The data set is classed as functional, organism-based. As to conditions: MHOM/ET/67/HU3, THP-1, 72 h. A digest of the protocol: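 THP-1 cells were differentiated with PMA (20 ng/mL, 48 h), then kept 24 h in fresh medium. They were infected 24 h at 35 °C with stationary luciferase-expressing promastigotes at a macrophage:parasite ratio of 1:10, and free parasites were washed off. Compounds were added at 0.62–40 μM for 72 h at 37 °C. Cells were lysed with 0.1% Triton X-100 and luminescence read. EC50 from three independent experiments in triplicate.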
(A reporter such as luciferase makes a cellular process visible.)

Data set [4] is described as follows: Cytotoxicity against macrophage-differentiated human THP1 cells assessed as reduction in cell viability incubated for 72 hrs by MTT assay. The data set is classed as cell-based. The settings on record: macrophage-differentiated THP-1 cells. A digest of the protocol: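 THP-1 cells (3×10^4 per well) were differentiated with PMA (20 ng/mL, 48 h), then kept 24 h in fresh RPMI-1640 with 10% hiFBS. They were exposed to increasing compound concentrations for 72 h at 37 °C, then read by MTT reduction. CC50 is the 50% reduction versus untreated controls. Three independent experiments in triplicate.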
For orientation: Tetrazolium assays rely on reduction of a dye to a coloured formazan, in cell work by metabolically active cells.

The test system of data set [5] is Leishmania donovani. The data set is described as follows: Antileishmanial activity against Leishmania donovani promastigotes incubated for 72 hrs by MTT assay. The data set is classed as functional, organism-based. A digest of the protocol:
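Promastigote proliferation was followed for 72 h in the presence of compound, then read by MTT reduction. EC50 is the concentration giving 50% inhibition of proliferation, from three independent experiments.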

The test system of data set [6] is Leishmania donovani. Briefly: Induction of mitochondrial membrane depolarization in Leishmania donovani promastigotes at 30 uM incubated for 4 hrs by Rhodamine 123 dye-based flow cytometric assay. The data set is classed as functional, organism-based. A digest of the protocol:
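Promastigotes at 20×10^6 cells/mL in serum-free, phenol-red-free RPMI 1640 were incubated with compound for 4 h. Rh123 (0.5 µg/mL) was added for 10 min, unbound probe was washed off, and intracellular accumulation was read by flow cytometry (ex 488/em 520 nm). Parasites given 10 mM KCN served as the dysfunctional-mitochondrion control.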

The test system of data set [7] is Leishmania donovani. Briefly: Antileishmanial activity against Leishmania donovani promastigotes harboring 3-Luc gene assessed as decrease in intracellular ATP level at 5 to 50 uM using DMNEP-D-luciferin as substrate pretreated for 4 hrs followed by substrate addition measured for 10 mins by luminescence based assay. In kind it is functional, organism-based. A digest of the protocol: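 3-Luc promastigotes, which express cytoplasmic luciferase, at 20×10^6 cells/mL in serum-free, phenol-red-free RPMI 1640, incubated with 5, 10, 20, 30, 40 or 50 µM compound for 4 h at 26 °C. DMNPE-D-luciferin then added to 50 µM final, and luminescence recorded for 10 min. Values given as percent of untreated parasites. 1.5 µM 1,4-naphthoquinone used as respiratory-chain-inhibited control.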

Data set [8] has as its system Leishmania donovani. The data set is described as follows: Antileishmanial activity against Leishmania donovani promastigotes harboring 3-Luc gene assessed as decrease in intracellular ATP level using DMNEP-D-luciferin as substrate at 5 to 50 uM measured for 10 mins by luminescence based assay. The data set is classed as functional, organism-based. The method, boiled down: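 3-Luc promastigotes at 20×10^6 cells/mL in serum-free, phenol-red-free RPMI 1640 containing 50 µM DMNPE-D-luciferin. Once luminescence was stable, compound (5–50 µM) was added and luminescence of the live parasites followed in real time. Expressed as percent of untreated parasites. Parasites given 1.5 µM 1,4-naphthoquinone served as control.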

Data set [9] relates to Leishmania donovani. The data set is described as follows: Induction of plasma membrane permeabilization in Leishmania donovani promastigotes by sytox green-based fluorescence assay. The data set is classed as functional, organism-based. A digest of the protocol: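 Promastigotes at 20×10^6/mL in serum-free, phenol-red-free RPMI 1640 containing 1 µM SYTOX green received compound (10–50 µM tested). Fluorescence increase (ex 485/em 520 nm) was followed in real time. Triton X-100 (0.1% final) was then added to give full permeabilization, taken as 100%.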

Data set [10] deals with Leishmania donovani. Briefly: Antileishmanial activity against Leishmania donovani promastigotes incubated for 4 hrs by MTT assay. In kind it is functional, organism-based. A digest of the protocol:
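L. donovani promastigotes at 20×10^6 cells/mL in RPMI 1640 without serum or phenol red were exposed to compound for 4 h at 26 °C. MTT was then added (0.5 mg/mL final) for 2 h, and formazan was solubilized with 0.5% SDS final. A595 was read. IC50 is the concentration inhibiting MTT reduction by 50%. Run in triplicate, repeated at least twice.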

Data set [11] concerns Leishmania donovani. The data set is described as follows: Induction of mitochondrial membrane depolarization in Leishmania donovani promastigotes assessed as swelling of mitochondrial cristae at EC70 incubated for 12 hrs by transmission electron microscopic method. The data set is classed as functional, organism-based.
Data set [12] has as its system Leishmania donovani. The data set is described as follows: Induction of plasma membrane permeabilization in Leishmania donovani promastigotes assessed as formation of blebbings in plasma membrane at EC70 incubated for 12 hrs by transmission electron microscopic method. The data set is classed as functional, organism-based.

As a reminder, the CC50 is the concentration giving 50% cytotoxicity. By EC50 is commonly meant the concentration at which the effect is half-maximal. A higher EC50 goes with lower potency in that assay. As for `OC1(Cc2ccccc2Cl)c2c(Cl)ccc(Cl)c2C2=NCCN21` (stereo not given), the CC50 at 72 h in data set [1] came out at 41 µM; in data set [4], 82 µM. Besides, the selectivity ratio in data set [2] was found to be 19.7. Besides, it took 4.16 µM to reach a half-maximal effect in data set [3] (EC50).
In the case of `C[C@@H]1[C@H](O)[C@@H](C)/C=C/C=C/C=C/C=C/C=C/C=C/C=C/[C@H](O[C@@H]2O[C@H](C)[C@@H](O)[C@H](N)[C@@H]2O)C[C@@H]2O[C@](O)(C[C@@H](O)C[C@@H](O)[C@H](O)CC[C@@H](O)C[C@@H](O)CC(=O)O[C@H]1C)C[C@H](O)[C@H]2C(=O)O` [AMPHOTERICIN B], the CC50 at 72 h was 12 µM in data set [1] and 16 µM in [4].
In the case of `CSc1ccc(CC2(O)c3c(Cl)ccc(Cl)c3C3=NCCN32)cc1` (stereo not given), the CC50 at 72 h was found to be 77.4 µM in data set [1] and 84.4 µM in [4]. Also, the selectivity ratio in data set [2] worked out at 12.7. The compound also showed a half-maximal effective concentration (EC50) in [3] of 6.65 µM.
As usually defined, the IC50 is the concentration that gives 50% inhibition. A higher IC50 goes with weaker potency in that assay. `OC1(Cc2ccc(Cl)cc2)c2c(Cl)ccc(Cl)c2C2=NCCN21` (stereo not given): the cytotoxic concentration (CC50) at 72 h in [1] was found to be 33.8 µM; in data set [4] it was 68.7 µM. The EC50 was found to be 13.3 µM in data set [5] and 2.62 µM in [3]. Further, the outcome in [6], in data set [7] and in [8] was Active. The Activity result in [9] was “Dose-dependent effect”. Further, in [10], the IC50 came out at 14.4 µM. Besides, the selectivity ratio in [2] was 26.2.
Take `OC1(Cc2ccc(Cl)cc2)c2ccccc2C2=NCCN21` (stereo not given): the half-maximal cytotoxic concentration (CC50) at 72 h in [1] amounted to 80 µM; in [4], 145 µM. The figures for the concentration giving a half-maximal response (EC50) in data set [5] and in data set [3] were 11.8 µM and 2.1 µM, respectively. Moreover, the selectivity ratio in [2] came to 69.1.
The corresponding values for `OC1(Cc2ccc(Cl)cc2)c2cc(Cl)c(Cl)cc2C2=NCCN21` (stereo not given) are 8.91 µM, 31.9 µM, 6.9 µM, 2.95 µM and 10.8.
For the compound `CSc1ccc(CC2(O)c3cc(Cl)c(Cl)cc3C3=NCCN32)cc1` (stereo not given), the CC50 at 72 h came to 8.48 µM in data set [1] and 31.1 µM in data set [4]. Besides, the EC50 in data set [5] was determined as 2.1 µM; in data set [3], 1 µM. Also, the outcome in data set [6], in data set [11], in data set [7], in [8] and in [12] was Active. Also, the Activity entry in data set [9] is “Dose-dependent effect”. The compound also had an IC50 in [10] of 7.3 µM. Moreover, the selectivity ratio in data set [2] is 31.1.
As for `OC1(Cc2ccccc2)c2ccccc2C2=NCCN21` (stereo not given), the CC50 at 72 h in data set [1] was 182 µM; in data set [4], more than 200 µM. In addition, a half-maximal effect in data set [3] (EC50) was put at 27.8 µM.
